Columns and labels:
[1] = test system: pAKT; assay: Western blots of PI3K signaling feedback over time; assay type: cell-based; conditions: PIK3CAmut MFM223 cells
Summary of the method: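 PIK3CA-mutant MFM223 and PIK3CA-WT SUM52PE cells treated with 0.5 μmol/L test compound or 1 μmol/L reference PI3Kα inhibitor, with lysates taken at several durations. Immunoblotted for pHER3 and pAKT: nitrocellulose, 5% milk/TBST block, primary 1:1,000 overnight at 4°C, HRP secondary 1:10,000, ECL/film. n=2.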

[2] = test system: HER3–p85β interaction; assay: Co-IP of p85β / HER3; assay type: cell-based
Summary of the method: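 Cells exposed to test compound or FGFR2 inhibitor at several concentrations for 1 h. Lysis in Tris pH 7.5/NaCl/EDTA/1% NP40/10% glycerol with protease and phosphatase inhibitors. 1 mg lysate incubated overnight with anti-p85β (1:100, 1 mL), then protein A agarose 2 h. Immunoblot on nitrocellulose with 1:1,000 primary overnight at 4°C, HRP secondary 1:10,000 1 h RT, ECL/film. n=2.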

[3] = test system: phosphorylation of FGFR2, HER3 and AKT; assay: Immunoblotting after 1 hour treatment; assay type: cell-based; conditions: solely in MFE280 cells, 2-μmol/L
Summary of the method: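 Cells treated 1 h with 0.03 μmol/L FGFR2 inhibitor or 2 μmol/L lapatinib, then immunoblotted. Transfer to nitrocellulose; block 1 h in 5% milk/TBST RT. Primary antibody 1:1,000 overnight at 4°C; HRP secondary 1:10,000 1 h RT; ECL with film. n=2.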

[4] = test system: p110α; assay: Ubiquitin pulldown; assay type: cell-based; conditions: 6 hours
[5] = test system: RAS-GTP; assay: RAS-GTP pulldown and RAS co-IP; assay type: cell-based; conditions: MFM223 or MFE280 cells
Summary of the method: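 Cells treated with FGFR2 inhibitor or lapatinib for varying durations. Lysis on ice in 25 mM Tris pH 7.5, 150 mM NaCl, 1 mM EDTA, 1% NP40, 5 mM MgCl2, 10% glycerol plus inhibitors. Lysates incubated with capture bead conjugate or mouse IgG magnetic beads (control) at 4°C for 5 h. Beads washed 3× in cold buffer, eluted in sample buffer, immunoblotted.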

[6] = test system: phosphorylation of FGFR, FRS2α, PLCɣ, AKT, and ERK; assay: Western blots of FGFR signaling; assay type: cell-based; conditions: SUM52PE, MFE296, and AN3CA cells; 24 h
Summary of the method: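 Lysates resolved and transferred to nitrocellulose; blocked 1 h in 5% milk/TBST (20 mM Tris-HCl pH 7.5, 135 mM NaCl, 0.1% Tween 20) at RT. Primary antibodies 1:1,000 overnight at 4°C; HRP anti-mouse or anti-rabbit 1:10,000 1 h RT. Detection by ECL and film.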

[7] = test system: SUM52PE, MFE296, AN3CA and MFE280 cell lines; assay: Dose-response proliferation assays; assay type: cell-based; conditions: MFE296, AN3CA (FGFR2-high) and MFE280 (FGFR2-low)
[8] = test system: FGFR2-expressing cell lines; conditions: excess Bliss score, n=14 cell lines, Supplementary Fig. S11
[9] = test system: pAKT, pS6, Ki67; assay: IHC analysis of paired tumor tissue samples; assay type: in vivo, human; conditions: baseline vs C1D15 biopsies, nine patients
Summary of the method: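 Paired FFPE tumor biopsies from baseline and C1D15 during oral once-daily dosing. IHC for Ki67 (rabbit mAb clone 30-9; nuclear staining), pAKT and pS6. Cytoplasmic pAKT/pS6 scored by H-score: intensity 0, 1+, 2+, 3+. H-score = Σ(% cells at each intensity × intensity).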

[10] = target: mutated p110α (Homo sapiens, UniProt P42336, H1047R); assay type: cell-based; conditions: FGFR2 N550K-overexpressing cells, not matched control cells; 24 h
[11] = test system: PIK3CAmut solid tumors; assay: Phase 1 study: antitumor activity per RECIST v1.1; assay type: in vivo, human
[12] = target: p110α (Homo sapiens, UniProt P42336); assay: Ubiquitin pulldown; assay type: cell-based; conditions: PIK3CA WT cell line SUM52PE; 6 hours
[13] = test system: PIK3CA MAF in ctDNA; assay: ctDNA PIK3CA mutation allele frequency dynamics; assay type: in vivo, human; conditions: pretreatment vs on-treatment, majority of paired specimens
[14] = test system: FDG uptake of target lesions; assay: FDG-PET imaging pharmacodynamic response; assay type: in vivo, human
Summary of the method: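 FDG-PET at baseline and after 2 weeks of oral once-daily dosing (C1D22–28; C1D15–22 for backfill). On-treatment scans 1–4 h post-dose; blood glucose <180 mg/dL required. Central read by one radiologist; up to five target lesions (tumor:background ≥2:1, longest diameter ≥15 mm). PMR: >25% decrease in mean % change of lean-body-mass-corrected SUVmax, no new FDG-avid lesions.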

[15] = Phase 1 study: plasma pharmacokinetics, noncompartmental analysis; assay type: in vivo, human
Summary of the method: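 Oral single dose on C1D1, then 7-day washout with serial plasma PK sampling, then once-daily dosing from C1D8. PK population: patients with ≥1 dose and ≥1 evaluable post-dose sample. Parameters from plasma concentration–time profiles after single and multiple doses by noncompartmental analysis, summarized by dose level.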

[16] = test system: MFM223 X2.2 tumor xenograft; assay: MFM223 X2.2 xenograft efficacy study; assay type: in vivo, NCR nude mice; conditions: single agent, 25 mg/kg daily for 22 days
[17] = Phase 1 dose-escalation study NCT03006172 arm A: safety, DLT, MTD; assay type: in vivo, human
[18] = test system: MFM223 cell line; assay: Live-cell imaging by IncuCyte, long-term proliferation; assay type: cell-based; conditions: single agent
Summary of the method: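 Plated at 2,000 cells/well; inhibitors added next day at set concentrations. Medium with or without inhibitors renewed every 7 days. Phase-contrast imaging every 4 h in IncuCyte Zoom; confluence tracked in six replicate wells for the whole experiment.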

Chain of mutated p110α (P42336 whole entry H1047R): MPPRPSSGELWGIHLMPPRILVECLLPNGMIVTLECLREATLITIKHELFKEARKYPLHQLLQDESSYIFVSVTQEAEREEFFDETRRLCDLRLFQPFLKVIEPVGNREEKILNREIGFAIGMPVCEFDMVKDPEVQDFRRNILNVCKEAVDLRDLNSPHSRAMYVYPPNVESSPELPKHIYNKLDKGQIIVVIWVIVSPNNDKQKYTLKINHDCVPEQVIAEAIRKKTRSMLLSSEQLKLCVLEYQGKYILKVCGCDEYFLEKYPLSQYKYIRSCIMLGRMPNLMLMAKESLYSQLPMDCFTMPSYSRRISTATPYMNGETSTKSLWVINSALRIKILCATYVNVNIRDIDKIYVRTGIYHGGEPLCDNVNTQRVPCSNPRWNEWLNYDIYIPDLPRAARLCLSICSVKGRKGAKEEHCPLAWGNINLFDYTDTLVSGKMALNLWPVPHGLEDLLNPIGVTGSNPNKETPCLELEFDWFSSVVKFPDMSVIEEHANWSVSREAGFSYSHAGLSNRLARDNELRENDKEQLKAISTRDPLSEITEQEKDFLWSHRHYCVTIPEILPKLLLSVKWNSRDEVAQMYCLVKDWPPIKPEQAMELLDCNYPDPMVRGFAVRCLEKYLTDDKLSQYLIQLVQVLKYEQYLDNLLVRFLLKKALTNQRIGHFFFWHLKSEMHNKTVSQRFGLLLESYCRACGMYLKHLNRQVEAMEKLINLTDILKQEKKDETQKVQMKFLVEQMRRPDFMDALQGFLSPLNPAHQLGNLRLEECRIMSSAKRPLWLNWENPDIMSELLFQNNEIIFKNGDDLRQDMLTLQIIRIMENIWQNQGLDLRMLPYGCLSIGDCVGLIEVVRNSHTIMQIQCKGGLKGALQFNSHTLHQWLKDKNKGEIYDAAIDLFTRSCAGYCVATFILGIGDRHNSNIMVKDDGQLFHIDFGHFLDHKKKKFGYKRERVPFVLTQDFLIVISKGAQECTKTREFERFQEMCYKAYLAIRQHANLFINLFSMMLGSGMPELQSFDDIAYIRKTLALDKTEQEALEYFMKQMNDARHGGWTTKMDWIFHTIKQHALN
Chain of mutated p110α (O00459 whole entry partner): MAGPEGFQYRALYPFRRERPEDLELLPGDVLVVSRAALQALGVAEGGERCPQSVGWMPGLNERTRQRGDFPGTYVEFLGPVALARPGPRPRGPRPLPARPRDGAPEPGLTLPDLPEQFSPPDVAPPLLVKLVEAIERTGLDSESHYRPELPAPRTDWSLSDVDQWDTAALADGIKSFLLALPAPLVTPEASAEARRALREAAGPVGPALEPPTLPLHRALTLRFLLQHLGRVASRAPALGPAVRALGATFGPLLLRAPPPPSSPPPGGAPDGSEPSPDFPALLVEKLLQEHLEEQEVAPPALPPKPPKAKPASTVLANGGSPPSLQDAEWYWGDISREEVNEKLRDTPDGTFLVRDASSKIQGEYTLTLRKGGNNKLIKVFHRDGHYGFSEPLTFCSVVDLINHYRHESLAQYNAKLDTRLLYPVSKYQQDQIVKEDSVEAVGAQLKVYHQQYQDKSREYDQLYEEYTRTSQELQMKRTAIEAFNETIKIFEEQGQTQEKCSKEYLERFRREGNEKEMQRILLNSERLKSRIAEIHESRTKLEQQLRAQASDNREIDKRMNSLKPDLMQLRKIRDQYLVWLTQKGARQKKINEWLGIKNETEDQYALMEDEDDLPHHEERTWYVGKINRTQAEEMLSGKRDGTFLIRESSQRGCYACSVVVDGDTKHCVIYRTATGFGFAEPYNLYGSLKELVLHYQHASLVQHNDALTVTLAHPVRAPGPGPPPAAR
Chain of p110α (Homo sapiens, UniProt P42336) (P42336 whole entry): as the sequence (P42336 whole entry H1047R) above, with R1047H counted along it

## Cc1nc(NC(=O)N2CCC[C@H]2C(N)=O)sc1-c1ccnc(C(C)(C)C(F)(F)F)c1 [alpelisib, reference compound]
[1]; 1-μmol/L alpelisib
  time to pAKT rebound: 30 minutes

## CS(=O)(=O)CCNCc1ccc(-c2ccc3ncnc(Nc4ccc(OCc5cccc(F)c5)c(Cl)c4)c3c2)o1 [lapatinib, reference compound]
[2]; MFE280 FGFR2-low cells, 1 h
  HER3–p85β interaction: suppressed
[3]
  phosphorylation of HER3 and AKT: decreased phosphorylation
[4]; MFE280 cells, combined with inavolisib
  effect on inavolisib-induced p110α ubiquitination: prevented
[5]
  RAS-GTP levels and RAS–p110α interaction: affected neither

## CCN1CCN(c2ccc(Nc3cc(N(C)C(=O)Nc4c(Cl)c(OC)cc(OC)c4Cl)ncn3)cc2)CC1 [infigratinib]
[6]
  reduction of phosphorylation of FGFR and downstream effectors: equal potency
[7]
  sensitivity of cell lines: sensitive
[8]
  combination effect with inavolisib: synergized

## C[C@H](Nc1ccc2c(c1)OCCn1cc(N3C(=O)OC[C@H]3C(F)F)nc1-2)C(N)=O [inavolisib]
[2]; SUM52PE, MFM223, and MFE280 cells, 1 hour
  binding of p85β to HER3: did not affect
[1]; 0.5-μmol/L inavolisib
  time to pAKT reactivation: 24 hours
[9]
  PI3K pathway activity (H-scores pAKT, pS6) and Ki67 proliferation: consistent decrease
[10]
  mutated p110α protein level: degradation
[11]; 95% CI, 3.5–7.3
  median progression-free survival (PFS): 3.7 months
[11]; 95% CI, 15–59
  landmark PFS rate at 6 months: 37%
[11]; N = 20 (n = 9)
  clinical benefit rate: 45%
[11]; patients with measurable disease (n = 19), RECIST v1.1
  best overall response rate (PR): 26%
[11]; responders with a confirmed response, 95% CI, 3.0–not evaluable
  duration of response: 3.7 months
[4]; PIK3CAmut cell lines MFM223 and MFE280
  ubiquitination of p110α: induced ubiquitination
[12]
  ubiquitination of p110α: no ubiquitination
[13]
  PIK3CA MAF over time: decreased
[14]; 6 mg
  mean reduction in uptake: 25%
[14]; 6 mg, 4/7
  patients achieving a PMR: 57%
[14]; >6 mg
  mean reduction in uptake: 43%
[14]; >6 mg, 12/13
  patients achieving a PMR: 92%
[15]; continuous once-daily dosing
  accumulation: twofold
[15]; human, plasma, oral
  half-life: 16 h
[15]; single and multiple doses, 6-12 mg
  plasma exposure versus dose: dose-proportional
[16]
  tumor growth: did not result in tumor growth inhibition
[17]; 12-mg dose group, grade 4 hyperglycemia and grade 3 fatigue that lasted 5 days
  DLT-evaluable patients who experienced DLTs: two of four
[17]; All grades, N = 20
  Alopecia, related AE: 3 (15) n (%)
  Asthenia, related AE: 2 (10) n (%)
  Constipation, related AE: 2 (10) n (%)
  Decreased appetite, related AE: 4 (20) n (%)
  Diarrhea, related AE: 9 (45) n (%)
  Dysgeusia, related AE: 2 (10) n (%)
  Fatigue, related AE: 3 (15) n (%)
  Flatulence, related AE: 2 (10) n (%)
  Headache, related AE: 2 (10) n (%)
  Hyperglycemia, related AE: 14 (70) n (%)
  Hyponatremia, related AE: 2 (10) n (%)
  Lymphopenia, related AE: 2 (10) n (%)
  Nausea, related AE: 3 (15) n (%)
  Stomatitis (grouped term), related AE: 4 (20) n (%)
  Taste disorder, related AE: 2 (10) n (%)
  Thrombocytopenia, related AE: 2 (10) n (%)
  Total number of patients with at least one AE, related AE: 19 (95) n (%)
  Vision blurred, related AE: 2 (10) n (%)
  Vomiting, related AE: 4 (20) n (%)
  Weight decreased, related AE: 3 (15) n (%)
[17]; Eleven patients, N = 20
  patients with at least one related AE leading to dose modification: 55%
[17]; Grades 3–5, N = 20
  Alopecia, related AE: 0 n (%)
  Asthenia, related AE: 1 (5) n (%)
  Constipation, related AE: 0 n (%)
  Decreased appetite, related AE: 0 n (%)
  Diarrhea, related AE: 0 n (%)
  Dysgeusia, related AE: 0 n (%)
  Fatigue, related AE: 1 (5) n (%)
  Flatulence, related AE: 0 n (%)
  Headache, related AE: 0 n (%)
  Hyperglycemia, related AE: 4 (20) n (%)
  Hyponatremia, related AE: 0 n (%)
  Lymphopenia, related AE: 1 (5) n (%)
  Nausea, related AE: 1 (5) n (%)
  Stomatitis (grouped term), related AE: 0 n (%)
  Taste disorder, related AE: 0 n (%)
  Thrombocytopenia, related AE: 0 n (%)
  Total number of patients with at least one AE, related AE: 8 (40) n (%)
  Vision blurred, related AE: 0 n (%)
  Vomiting, related AE: 0 n (%)
  Weight decreased, related AE: 1 (5) n (%)
[17]; N = 20
  grade 5 AE: No grade 5 AE
  grade of treatment-related diarrhea events: 1 to 2
  treatment-related grade ≥3 gastrointestinal toxicities: No treatment-related grade ≥3 gastrointestinal toxicities
[17]; grade 4 hyperglycemia, 12-mg cohort
  serious AE related to inavolisib: One patient
[17]; monotherapy, including nine patients on treatment for ≥5 months
  colitis: not observed
[17]; once daily oral, patients with PIK3CAmut solid tumors
  maximum tolerated dose (MTD): 9 mg
[17]; one patient, grade 1, N = 20
  treatment-related rash: 5%
[18]
  day of rebound in proliferation (resistance) after treatment initiation: 11 days

## C[C@@H](Oc1ccc2[nH]nc(/C=C/c3cnn(CCO)c3)c2c1)c1c(Cl)cncc1Cl [LY2874455]
[8]
  combination effect with inavolisib: synergized

From paper PMC12770939 (Clinical Cancer Research, 2025)
